{"source": "ChEMBL document CHEMBL2346643", "about": "“Semisynthetic studies identify mitochondria poisons from botanical dietary supplements--geranyloxycoumarins from Aegle marmelos” (Bioorg Med Chem, 2013)", "key": {"MDA-MB-231 [1]": {"tested_on": "MDA-MB-231", "assay": "Antiproliferative activity against human MDA-MB-231 cells at 1 to 10 uM after 48 hrs by SRB assay", "format": "functional, cell-based", "summary_of_the_method": "(§1)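 T47D or MDA-MB-231 breast tumor cells were exposed to 1, 3, 10 and 30 μM for 48 h or 144 h (6 d). For the 6 d exposure, medium was replaced after 3 days with fresh medium containing compound. Stocks were 4 mM in 2-propanol, with final solvent below 0.75%. Viability was measured by sulforhodamine B and expressed as % inhibition of the untreated control: [1−(OD treated/OD control)]×100.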"}, "T47D [2]": {"tested_on": "T47D", "assay": "Inhibition of mitochondrial ETC complex 1 in human digitonin-permeabalized T47D cells assessed as inhibition of malate/pyruvate-initiated respiration at 30 uM after 2 hrs by Clarke-type electrode analysis", "format": "cell-based"}, "[3]": {"target": "Mitochondrial complex I (NADH dehydrogenase)", "assay": "Inhibition of mitochondrial ETC complex 1 in human T47D cells assessed as inhibition of 1% O2-induced HIF1 activation incubated for 30 mins prior to 1% O2-challenge measured after 16 hrs by luciferase reporter assay", "format": "cell-based", "summary_of_the_method": "(§2)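 pHRE-luc reporter transfected T47D cells were exposed for 16 h to hypoxia (1% O2) or to chemical hypoxia (10 μM 1,10-phenanthroline) in the presence of compound. The highest concentration tested was 30 μM. Luciferase signal was expressed as % inhibition of the induced control. IC50 and 95% CI came from one representative concentration-response experiment run in triplicate. Cycloheximide at 10 μM served as control.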"}, "T47D [4]": {"tested_on": "T47D", "assay": "Inhibition of mitochondrial ETC complex 1 in human T47D cells assessed as inhibition of oxygen consumption at 30 uM after 5 to 10 mins by Clarke-type electrode analysis", "format": "cell-based", "summary_of_the_method": "(§3)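 For acute exposure, intact T47D cells received compound at 3, 10 or 30 μM for 5–10 min. Oxygen consumption was then measured with a Clarke-type electrode, with rotenone at 1–100 nM as control. Results are % inhibition of the untreated rate, averaged over two independent experiments with deviation from the average.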"}, "T47D [5]": {"tested_on": "T47D", "assay": "Inhibition of mitochondrial ETC complex 1 in human T47D cells assessed as inhibition of oxygen consumption after 5 to 10 mins by Clarke-type electrode analysis", "format": "cell-based", "summary_of_the_method": "as §3"}, "T47D [6]": {"tested_on": "T47D", "assay": "Antiproliferative activity against human T47D cells at 1 to 10 uM after 48 hrs by SRB assay", "format": "functional, cell-based", "summary_of_the_method": "as §1"}, "[7]": {"target": "Mitochondrial complex I (NADH dehydrogenase)", "assay": "Inhibition of mitochondrial ETC complex 1 in human T47D cells assessed as inhibition of 1,10-phenanthroline-induced HIF1 activation incubated for 30 mins prior to 1,10-phenanthroline-challenge measured after 16 hrs by luciferase reporter assay", "format": "cell-based", "summary_of_the_method": "as §2"}, "T47D [8]": {"tested_on": "T47D", "assay": "Inhibition of mitochondrial ETC complex 4 in human digitonin-permeabalized T47D cells assessed as inhibition of ascorbate/TMPD-initiated respiration at 30 uM after 2 hrs by Clarke-type electrode analysis in presence of antimycin A", "format": "cell-based"}, "T47D [9]": {"tested_on": "T47D", "assay": "Inhibition of mitochondrial ETC complex 2 in human digitonin-permeabalized T47D cells assessed as inhibition of succinate-initiated respiration at 30 uM after 2 hrs by Clarke-type electrode analysis", "format": "cell-based"}, "T47D [10]": {"tested_on": "T47D", "assay": "Inhibition of mitochondrial ETC complex 1 in human digitonin-permeabalized T47D cells assessed as inhibition of malate/pyruvate-initiated respiration at 30 uM after 2 hrs by Clarke-type electrode analysis in presence of succinate", "format": "cell-based"}, "T47D [11]": {"tested_on": "T47D", "assay": "Inhibition of mitochondrial ETC complex 2 in human digitonin-permeabalized T47D cells assessed as inhibition of succinate-initiated respiration at 10 uM after 2 hrs by Clarke-type electrode analysis", "format": "cell-based", "summary_of_the_method": "(§4)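 T47D cells were pretreated for 2 h with 10 μM compound (rotenone control 0.01 μM), then detached, washed and permeabilized with digitonin. Substrates and inhibitors were added in sequence while O2 uptake was followed by Clarke electrode. Respiration was started with malate/pyruvate (complex I) or succinate (complex II). Antimycin A then blocked complex III, and TMPD/ascorbate re-initiated respiration via complex IV. Rates were normalized to the untreated control.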"}, "T47D [12]": {"tested_on": "T47D", "assay": "Antiproliferative activity against human T47D cells at 1 to 30 uM after 144 hrs by SRB assay", "format": "functional, cell-based", "summary_of_the_method": "as §1"}, "T47D [13]": {"tested_on": "T47D", "assay": "Inhibition of mitochondrial ETC complex 1 in human digitonin-permeabalized T47D cells assessed as inhibition of malate/pyruvate-initiated respiration at 10 uM after 2 hrs by Clarke-type electrode analysis", "format": "cell-based", "summary_of_the_method": "as §4"}, "T47D [14]": {"tested_on": "T47D", "assay": "Inhibition of mitochondrial ETC complex 1 in human T47D cells assessed as inhibition of oxygen consumption at 10 uM after 2 hrs by Clarke-type electrode analysis", "format": "cell-based", "summary_of_the_method": "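T47D cells were pretreated with 10 μM compound, or 0.01 μM rotenone, for 2 h. Cells were then detached and washed, and the oxygen consumption rate was measured with a Clarke-type electrode. Results are % inhibition relative to untreated controls.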"}, "T47D [15]": {"tested_on": "T47D", "assay": "Inhibition of mitochondrial ETC complex 1 in human T47D cells assessed as inhibition of oxygen consumption at 10 uM after 10 mins by Clarke-type electrode analysis", "format": "cell-based", "summary_of_the_method": "as §3"}, "T47D [16]": {"tested_on": "T47D", "assay": "Inhibition of mitochondrial ETC complex 4 in human digitonin-permeabalized T47D cells assessed as inhibition of ascorbate/TMPD-initiated respiration at 10 uM after 2 hrs by Clarke-type electrode analysis in presence of antimycin A", "format": "cell-based", "summary_of_the_method": "as §4"}, "MDA-MB-231 [17]": {"tested_on": "MDA-MB-231", "assay": "Antiproliferative activity against human MDA-MB-231 cells at 1 to 30 uM after 144 hrs by SRB assay", "format": "functional, cell-based", "summary_of_the_method": "as §1"}, "T47D [18]": {"tested_on": "T47D", "assay": "Antiproliferative activity against human T47D cells at 30 uM after 48 hrs by SRB assay", "format": "functional, cell-based", "summary_of_the_method": "as §1"}, "MDA-MB-231 [19]": {"tested_on": "MDA-MB-231", "assay": "Antiproliferative activity against human MDA-MB-231 cells at 30 uM after 48 hrs by SRB assay", "format": "functional, cell-based", "summary_of_the_method": "as §1"}}, "note": "Calls of active or inactive are those of the source. No cut-off for these calls is given here.", "data": [{"compound": "CC(C)=CCC/C(C)=C/COc1ccc2ccc(=O)oc2c1", "note": "[AURAPTENE]", "values": [{"measurement": "Activity", "setting": "MDA-MB-231 [1]", "value": "Active"}, {"measurement": "inhibition", "setting": "T47D [2]", "value": "Active"}, {"measurement": "IC50", "setting": "[3]", "value": 10.2, "unit": "µM"}, {"measurement": "inhibition", "setting": "T47D [4]", "value": 30, "unit": "%"}, {"measurement": "inhibition", "setting": "T47D [5]", "value": "Dose-dependent effect"}, {"measurement": "Activity", "setting": "T47D [6]", "value": "Active"}, {"measurement": "IC50", "setting": "[7]", "value": 18.8, "unit": "µM"}, {"measurement": "inhibition", "setting": "T47D [8]", "value": "inactive"}, {"measurement": "inhibition", "setting": "T47D [9]", "value": "inactive"}, {"measurement": "inhibition", "setting": "T47D [10]", "value": "inactive"}]}, {"compound": "CC(C)=CCOc1ccc(CCNC(=O)/C=C/c2ccccc2)cc1", "note": "[DEHYDROMARMELINE]", "values": [{"measurement": "inhibition", "setting": "T47D [2]", "value": "Active"}, {"measurement": "IC50", "setting": "[3]", "value": 15.1, "unit": "µM"}, {"measurement": "inhibition", "setting": "T47D [4]", "value": 70, "unit": "%"}, {"measurement": "IC50", "setting": "[7]", "value": "> 30", "unit": "µM"}, {"measurement": "inhibition", "setting": "T47D [8]", "value": "inactive"}, {"measurement": "inhibition", "setting": "T47D [9]", "value": "inactive"}, {"measurement": "inhibition", "setting": "T47D [10]", "value": "inactive"}]}, {"compound": "CCCCC/C=C\\C/C=C\\CCCCCCCC(=O)O[C@H](CC/C(C)=C/COc1ccc2ccc(=O)oc2c1)C(C)(C)O", "note": "[R-(+)-MARMIN-6'-LINOLEATE]", "values": [{"measurement": "Activity", "setting": "MDA-MB-231 [1]", "value": "Active"}, {"measurement": "inhibition", "setting": "T47D [11]", "value": 41, "unit": "%"}, {"measurement": "IC50", "setting": "[3]", "value": 0.92, "unit": "µM"}, {"measurement": "Activity", "setting": "T47D [12]", "value": "Active"}, {"measurement": "inhibition", "setting": "T47D [13]", "value": 68, "unit": "%"}, {"measurement": "inhibition", "setting": "T47D [4]", "value": 25, "unit": "%"}, {"measurement": "inhibition", "setting": "T47D [14]", "value": 62, "unit": "%"}, {"measurement": "Activity", "setting": "T47D [6]", "value": "Active"}, {"measurement": "IC50", "setting": "[7]", "value": 2.35, "unit": "µM"}, {"measurement": "inhibition", "setting": "T47D [15]", "value": 6, "unit": "%"}, {"measurement": "inhibition", "setting": "T47D [16]", "value": "inactive"}, {"measurement": "Activity", "setting": "MDA-MB-231 [17]", "value": "Active"}]}, {"compound": "CCCCCCCC(=O)O[C@H](CC/C(C)=C/COc1ccc2ccc(=O)oc2c1)C(C)(C)O", "note": "[R-(+)-MARMIN-6'-OCTANOATE]", "values": [{"measurement": "Activity", "setting": "MDA-MB-231 [1]", "value": "Active"}, {"measurement": "IC50", "setting": "[3]", "value": 3.08, "unit": "µM"}, {"measurement": "Activity", "setting": "T47D [18]", "value": "Active"}, {"measurement": "Activity", "setting": "T47D [12]", "value": "Active"}, {"measurement": "inhibition", "setting": "T47D [4]", "value": 30, "unit": "%"}, {"measurement": "inhibition", "setting": "T47D [5]", "value": "Dose-dependent effect"}, {"measurement": "inhibition", "setting": "T47D [14]", "value": 39, "unit": "%"}, {"measurement": "Activity", "setting": "T47D [6]", "value": "Active"}, {"measurement": "IC50", "setting": "[7]", "value": 3.71, "unit": "µM"}, {"measurement": "Activity", "setting": "MDA-MB-231 [19]", "value": "Active"}, {"measurement": "inhibition", "setting": "T47D [15]", "value": 28, "unit": "%"}, {"measurement": "inhibition", "setting": "T47D [16]", "value": "inactive"}, {"measurement": "Activity", "setting": "MDA-MB-231 [17]", "value": "Active"}]}, {"compound": "CCCCCCCCCCCCCCCC(=O)O[C@H](CC/C(C)=C/COc1ccc2ccc(=O)oc2c1)C(C)(C)O", "note": "[R-(+)-MARMIN-6'-PALMITATE]", "values": [{"measurement": "Activity", "setting": "MDA-MB-231 [1]", "value": "Active"}, {"measurement": "IC50", "setting": "[3]", "value": "> 30", "unit": "µM"}, {"measurement": "inhibition", "setting": "T47D [4]", "value": 20, "unit": "%"}, {"measurement": "Activity", "setting": "T47D [6]", "value": "Active"}, {"measurement": "IC50", "setting": "[7]", "value": "> 30", "unit": "µM"}]}, {"compound": "CCCCCCCCCCC(=O)O[C@H](CC/C(C)=C/COc1ccc2ccc(=O)oc2c1)C(C)(C)O", "note": "[R-(+)-MARMIN-6'-UNDECANOATE]", "values": [{"measurement": "Activity", "setting": "MDA-MB-231 [1]", "value": "Active"}, {"measurement": "IC50", "setting": "[3]", "value": 0.87, "unit": "µM"}, {"measurement": "Activity", "setting": "T47D [18]", "value": "Active"}, {"measurement": "Activity", "setting": "T47D [12]", "value": "Active"}, {"measurement": "inhibition", "setting": "T47D [4]", "value": 30, "unit": "%"}, {"measurement": "inhibition", "setting": "T47D [5]", "value": "Dose-dependent effect"}, {"measurement": "Activity", "setting": "T47D [6]", "value": "Active"}, {"measurement": "IC50", "setting": "[7]", "value": 3.67, "unit": "µM"}, {"measurement": "Activity", "setting": "MDA-MB-231 [19]", "value": "Active"}, {"measurement": "Activity", "setting": "MDA-MB-231 [17]", "value": "Active"}]}, {"compound": "C/C(=C\\COc1ccc2ccc(=O)oc2c1)CC[C@@H](O)C(C)(C)O", "note": "[R-(+)-MARMIN]", "values": [{"measurement": "Activity", "setting": "MDA-MB-231 [1]", "value": "Active"}, {"measurement": "IC50", "setting": "[3]", "value": "> 30", "unit": "µM"}, {"measurement": "inhibition", "setting": "T47D [4]", "value": 20, "unit": "%"}, {"measurement": "Activity", "setting": "T47D [6]", "value": "Active"}, {"measurement": "IC50", "setting": "[7]", "value": "> 30", "unit": "µM"}]}]}
